Measured values reported in ChEMBL document CHEMBL1152672, “Side chain azasteroids and thiasteroids as sterol methyltransferase inhibitors in ergosterol biosynthesis” (2009).
Converted amounts (≈) assume the structure as drawn. The source made the active and inactive calls. No cut-off for these calls is given here.

Experiments:
[1] = biological target: T1, Sterol 24-C-methyltransferase (Yarrowia lipolytica) (UniProt Q6C2D9); test: Inhibition of Yarrowia lipolytica 24-SMT assessed as cholesta-7,24-dien-3-trimethylsilyl derivative at 0.2 ug/mL after 48 hrs by GC-MS analysis relative to untreated control; design: scale not given: the % may be the effect or the level left
T1 sequence (whole entry): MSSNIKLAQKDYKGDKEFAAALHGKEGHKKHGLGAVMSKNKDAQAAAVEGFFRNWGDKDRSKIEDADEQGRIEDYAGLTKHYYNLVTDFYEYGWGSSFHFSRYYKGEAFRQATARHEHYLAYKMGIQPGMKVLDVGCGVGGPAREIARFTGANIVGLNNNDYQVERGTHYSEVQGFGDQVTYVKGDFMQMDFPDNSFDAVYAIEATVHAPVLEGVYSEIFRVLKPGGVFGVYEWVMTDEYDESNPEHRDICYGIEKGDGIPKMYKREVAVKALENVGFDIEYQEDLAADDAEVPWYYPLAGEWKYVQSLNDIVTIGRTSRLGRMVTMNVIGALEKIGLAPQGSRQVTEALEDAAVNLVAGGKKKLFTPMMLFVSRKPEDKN
Procedure, shortened: (§1)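 Whole-cell sterol profiling. Y. lipolytica at 50,000 CFU/mL was exposed to compounds added from ethanol for 48 ± 2 h at 28 °C, and the MIC/2 and/or MIC/4 wells were used. Cells were pelleted and PBS-washed, then saponified in 1 M NaOH at 70 °C for 1 h. Sterols were extracted into TBME with a cholesterol internal standard and silylated to TMS ethers. GC-MS full scan, with each sterol given as % of total integrated quantifier-ion area.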

[2] = biological target: T1, Sterol 24-C-methyltransferase (Yarrowia lipolytica); test: Inhibition of Yarrowia lipolytica 24-SMT assessed as dehydroergosterol-3-trimethylsilyl derivative at 0.2 ug/mL after 48 hrs by GC-MS analysis relative to untreated control; design: scale not given: the % may be the effect or the level left; procedure, shortened: as §1
[3] = biological target: T1, Sterol 24-C-methyltransferase (Yarrowia lipolytica); test: Inhibition of Yarrowia lipolytica 24-SMT assessed as 5-dehydroepisterol-3-trimethylsilyl derivative at 0.2 ug/mL after 48 hrs by GC-MS analysis relative to untreated control; design: scale not given: the % may be the effect or the level left; procedure, shortened: as §1
[4] = biological target: T1, Sterol 24-C-methyltransferase (Yarrowia lipolytica); test: Inhibition of Yarrowia lipolytica 24-SMT assessed as lanosterol-3-trimethylsilyl derivative at 0.2 ug/mL after 48 hrs by GC-MS analysis relative to untreated control; design: scale not given: the % may be the effect or the level left; procedure, shortened: as §1
Yarrowia lipolytica [5] = test: Antimicrobial activity against Yarrowia lipolytica after 48 hrs; format: functional
Procedure, shortened: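 Broth dilution MIC per DIN 58940-84. Log-phase Y. lipolytica in yeast extract/peptone/glucose medium, counted against a 0.5 McFarland standard (A570) and seeded at 50,000 CFU/mL in 2 mL wells. Compounds added from ethanol; final concentrations 2 to 0.06125 µg/mL unless otherwise stated. Plates incubated 48 ± 2 h at 28 °C. MIC is the lowest concentration with no visible growth.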

[6] = biological target: T1, Sterol 24-C-methyltransferase (Yarrowia lipolytica); test: Inhibition of Yarrowia lipolytica 24-SMT assessed as zymosterol-3-trimethylsilyl derivative level at 0.2 ug/mL after 48 hrs by GC-MS analysis relative to untreated control; design: scale not given: the % may be the effect or the level left; procedure, shortened: as §1
[7] = biological target: T1, Sterol 24-C-methyltransferase (Yarrowia lipolytica); test: Inhibition of Yarrowia lipolytica 24-SMT assessed as cholesta-5,7,24-trien-3-trimethylsilyl derivative at 0.2 ug/mL after 48 hrs by GC-MS analysis relative to untreated control; design: scale not given: the % may be the effect or the level left; procedure, shortened: as §1
[8] = biological target: T1, Sterol 24-C-methyltransferase (Yarrowia lipolytica); test: Inhibition of Yarrowia lipolytica 24-SMT assessed as dehydroergosterol-3-trimethylsilyl derivative at 0.06 ug/mL after 48 hrs by GC-MS analysis relative to untreated control; design: scale not given: the % may be the effect or the level left; procedure, shortened: as §1
[9] = biological target: T1, Sterol 24-C-methyltransferase (Yarrowia lipolytica); test: Inhibition of Yarrowia lipolytica 24-SMT assessed as 5-dehydroepisterol-3-trimethylsilyl derivative at 0.06 ug/mL after 48 hrs by GC-MS analysis relative to untreated control; design: scale not given: the % may be the effect or the level left; procedure, shortened: as §1
[10] = biological target: T1, Sterol 24-C-methyltransferase (Yarrowia lipolytica); test: Inhibition of Yarrowia lipolytica 24-SMT assessed as ergosterol-3-trimethylsilyl derivative level at 0.2 ug/mL after 48 hrs by GC-MS analysis relative to untreated control; design: scale not given: the % may be the effect or the level left; procedure, shortened: as §1
[11] = biological target: T1, Sterol 24-C-methyltransferase (Yarrowia lipolytica); test: Inhibition of Yarrowia lipolytica 24-sterol C-methyltransferase assessed as ergosterol-3-trimethylsilyl derivative level at 0.06 ug/mL after 48 hrs by GC-MS analysis relative to untreated control; design: scale not given: the % may be the effect or the level left; procedure, shortened: as §1
[12] = biological target: T1, Sterol 24-C-methyltransferase (Yarrowia lipolytica); test: Inhibition of Yarrowia lipolytica 24-SMT assessed as cholesta-5,7,24-trien-3-trimethylsilyl derivative at 0.06 ug/mL after 48 hrs by GC-MS analysis relative to untreated control; design: scale not given: the % may be the effect or the level left; procedure, shortened: as §1
Yarrowia lipolytica [13] = test: Antimicrobial activity against Yarrowia lipolytica by agar diffusion test; format: functional, organism-based
[14] = biological target: T1, Sterol 24-C-methyltransferase (Yarrowia lipolytica); test: Inhibition of Yarrowia lipolytica 24-SMT assessed as dehydroergosterol-3-trimethylsilyl derivative at 0.1 ug/mL after 48 hrs by GC-MS analysis relative to untreated control; design: scale not given: the % may be the effect or the level left; procedure, shortened: as §1
[15] = biological target: T1, Sterol 24-C-methyltransferase (Yarrowia lipolytica); test: Inhibition of Yarrowia lipolytica 24-SMT assessed as cholesta-7,24-dien-3-trimethylsilyl derivative at 0.1 ug/mL after 48 hrs by GC-MS analysis relative to untreated control; design: scale not given: the % may be the effect or the level left; procedure, shortened: as §1
[16] = biological target: T1, Sterol 24-C-methyltransferase (Yarrowia lipolytica); test: Inhibition of Yarrowia lipolytica 24-SMT assessed as 5-dehydroepisterol-3-trimethylsilyl derivative at 0.1 ug/mL after 48 hrs by GC-MS analysis relative to untreated control; design: scale not given: the % may be the effect or the level left; procedure, shortened: as §1
[17] = biological target: T1, Sterol 24-C-methyltransferase (Yarrowia lipolytica); test: Inhibition of Yarrowia lipolytica 24-SMT assessed as lanosterol-3-trimethylsilyl derivative at 0.1 ug/mL after 48 hrs by GC-MS analysis relative to untreated control; design: scale not given: the % may be the effect or the level left; procedure, shortened: as §1
[18] = biological target: T1, Sterol 24-C-methyltransferase (Yarrowia lipolytica); test: Inhibition of Yarrowia lipolytica 24-SMT assessed as zymosterol-3-trimethylsilyl derivative level at 0.1 ug/mL after 48 hrs by GC-MS analysis relative to untreated control; design: scale not given: the % may be the effect or the level left; procedure, shortened: as §1
[19] = biological target: T1, Sterol 24-C-methyltransferase (Yarrowia lipolytica); test: Inhibition of Yarrowia lipolytica 24-SMT assessed as cholesta-5,7,24-trien-3-trimethylsilyl derivative at 0.1 ug/mL after 48 hrs by GC-MS analysis relative to untreated control; design: scale not given: the % may be the effect or the level left; procedure, shortened: as §1
[20] = biological target: T1, Sterol 24-C-methyltransferase (Yarrowia lipolytica); test: Inhibition of Yarrowia lipolytica 24-SMT assessed as cholesta-7,24-dien-3-trimethylsilyl derivative at 0.06 ug/mL after 48 hrs by GC-MS analysis relative to untreated control; design: scale not given: the % may be the effect or the level left; procedure, shortened: as §1

SMILES: CC(C)C(C)NC[C@@H](C)[C@H]1CC[C@H]2C3=CC[C@H]4C[C@@H](O)CC[C@]4(C)[C@H]3CC[C@]12C (mixture of isomers)
- Activity [1]: 2.4%
- Activity [2]: 73.3%
- Activity [3]: 4.6%
- Activity [4]: 0.3%
- MIC (Yarrowia lipolytica [5]): 0.5 µg/mL
- Activity [6]: 1.4%
- Activity [7]: 18%

SMILES: C[C@H](/C=C/c1cccc[n+]1C)[C@H]1CC[C@H]2C3=CCC4C[C@@H](O)CC[C@]4(C)[C@H]3CC[C@]12C.[I-] (stereo not given in full)
- Activity [8]: 82.1%
- Activity [1]: 4.3%
- Activity [2]: 7%
- Activity [3]: 1%
- Activity [9]: 0.7%
- Activity [4]: 0.3%
- MIC (Yarrowia lipolytica [5]): 1 µg/mL
- Activity [10]: 4.1%
- Activity [11]: 15%
- Activity [7]: 83.4%
- Activity [12]: 2.2%

SMILES: C[C@H](/C=C/c1ccncc1)[C@H]1CC[C@H]2C3=CCC4C[C@@H](O)CC[C@]4(C)[C@H]3CC[C@]12C (stereo not given in full)
- MIC (Yarrowia lipolytica [13]): inactive

SMILES: CC(C)CNC[C@@H](C)[C@H]1CC[C@H]2C3=CC[C@H]4C[C@@H](O)CC[C@]4(C)[C@H]3CC[C@]12C
- Activity [14]: 47.6%
- Activity [15]: 3.1%
- Activity [16]: 4.4%
- Activity [17]: 0.3%
- MIC (Yarrowia lipolytica [5]): 0.25 µg/mL (≈ 0.645 µM)
- Activity [18]: 1.2%
- Activity [19]: 43.3%

SMILES: CCCCN(C)C[C@@H](C)[C@H]1CC[C@H]2C3=CC[C@H]4C[C@@H](O)CC[C@]4(C)[C@H]3CC[C@]12C
- Activity [1]: 5.6%
- Activity [2]: 37.4%
- Activity [3]: 4.2%
- Activity [4]: 0.4%
- MIC (Yarrowia lipolytica [5]): 0.5 µg/mL (≈ 1.24 µM)
- Activity [6]: 4.2%
- Activity [7]: 48.2%

SMILES: CCCNCC[C@@H](C)[C@H]1CC[C@H]2C3=CC[C@H]4C[C@@H](O)CC[C@]4(C)[C@H]3CC[C@]12C
- Activity [8]: 25.9%
- Activity [20]: 5.4%
- Activity [9]: 2.9%
- MIC (Yarrowia lipolytica [5]): 0.25 µg/mL (≈ 0.645 µM)
- Activity [11]: 5%
- Activity [12]: 60.8%

SMILES: CCCNC[C@@H](C)[C@H]1CC[C@H]2C3=CC[C@H]4C[C@@H](O)CC[C@]4(C)[C@H]3CC[C@]12C
- Activity [14]: 47.3%
- Activity [16]: 3.7%
- MIC (Yarrowia lipolytica [5]): 0.25 µg/mL (≈ 0.669 µM)
- Activity [18]: 0.5%
- Activity [19]: 48.5%

SMILES: CCNC[C@@H](C)[C@H]1CC[C@H]2C3=CC[C@H]4C[C@@H](O)CC[C@]4(C)[C@H]3CC[C@]12C
- Activity [1]: 3.6%
- Activity [2]: 64.7%
- Activity [3]: 2.8%
- MIC (Yarrowia lipolytica [5]): 2 µg/mL (≈ 5.56 µM)
- Activity [10]: 3.4%
- Activity [7]: 25.5%
